Most compounds without a hit are left out; they make up all but 1.4% or so of the library.
core dimer inh: HCV core protein dimerization inhibition; TR-FRET GST/Flag-core106 dimerization, 1536-well; inhibition, % at 5 µM; 0.33% of 300,000 active; AID 1899;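 active means inhibition above the mean of all tested compounds plus 3 SD, set per screening campaign, cut at about 45% in these data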
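test system = GST/Flag-tagged HCV core106 proteins | probe or stimulus = Eu donor and XL665 acceptor anti-tag antibodies | times = compound-protein-antibody incubation 4 h at 22.5 °C | signal = TR-FRET, excitation 340 nm, emission 617 and 671 nm | measure = percent inhibition of core106 dimerization signal | controls = wells lacking GST-core106 and wells with excess unlabelled core106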
UBC9 SUMO inh: inhibitors of human SUMOylation (UBC9); 0.36% of 290,000 active; HTRF SUMOylation assay, SAE1/SAE2 + UBC9, in vitro; inhibition, % at 35 µM; P63279; AID 2006; in the data active means inhibition above about 50%, passing the limit was not always enough
Target sequence (P63279 whole entry, looked up): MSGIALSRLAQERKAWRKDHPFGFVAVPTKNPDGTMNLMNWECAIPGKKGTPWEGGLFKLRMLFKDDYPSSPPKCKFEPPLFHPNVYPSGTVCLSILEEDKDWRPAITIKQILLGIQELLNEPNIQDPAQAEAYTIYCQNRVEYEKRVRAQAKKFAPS
NS3 helicase inh: inhibitors of Hepatitis C virus NS3 helicase; NS3 helicase DNA unwinding, Cy5 molecular beacon fluorescence; inhibition, % at 10.9 µM; 0.56% of 290,000 active;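 active means inhibition above the mean of all tested compounds plus 3 SD, set per campaign, cut at about 35% in these data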;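 further: 0% = DMSO wells and 100% = thioflavine S control wells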
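System: HCV NS3 helicase fragment; control set: DMSO and thioflavine S; technique: Cy5 fluorescence at 0 and 60 min, beacon hairpin quenching; reagent: beacon DNA duplex substrate plus ATP; replicates: singlicate; schedule: 1 h reaction at 25 °C, ATP-initiated; medium: MOPS buffer pH 6.5 with MgCl2, DTT, Tween20, BSA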
ZTA counter: counter-screen for EBNA-1 inhibitors: inhibitors of Epstein-Barr virus ZTA; P03206; ZTA-DNA binding, fluorescence polarization; inhibition, % at 11 µM; 0.15% of 320,000 active; AID 2234; in the data active means inhibition above about 33%
Target sequence (P03206 whole entry, looked up): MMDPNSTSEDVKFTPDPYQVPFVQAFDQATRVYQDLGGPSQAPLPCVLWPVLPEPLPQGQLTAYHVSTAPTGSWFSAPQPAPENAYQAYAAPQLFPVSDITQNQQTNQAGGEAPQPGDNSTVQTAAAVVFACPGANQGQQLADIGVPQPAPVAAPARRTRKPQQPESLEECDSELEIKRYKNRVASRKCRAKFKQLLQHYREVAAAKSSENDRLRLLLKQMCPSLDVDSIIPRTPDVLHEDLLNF
EBNA-1 inhibitor: blocks EBNA-1 binding to DNA. EBNA-1 DNA binding, fluorescence polarization. inhibition, % at 14.8 µM. 0.34% of 300,000 active; in the data active means inhibition above about 28%
NS3 hel confirm: HCV NS3 helicase inhibition, confirmation assay. shares compounds with NS3 helicase inh. NS3 helicase DNA unwinding, Cy5 molecular beacon fluorescence. inhibition, % at 10.9 µM. 31% of 1,600 active. AID 1943;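 active means inhibition above the mean of all tested compounds plus 3 SD, cutoff set per campaign, cut at about 36% in these data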
DNA FID counter: displaces DNA intercalator in HCV helicase counter-screen; shares compounds with NS3 helicase inh; DNA fluorescent intercalator displacement, fluorescence; inhibition, % at 7.9 µM; 4% of 1,600 active; in the data active means inhibition above about 37%;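 further: 0% = vehicle and 100% = reference compound; higher means more displacement of ethidium bromide from the DNA hairpin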
FID counter DR: counter-screen for HCV NS3 helicase inhibitors: DNA intercalator displacement dose response | shares compounds with NS3 helicase inh | fluorescent intercalator displacement from DNA, fluorescence | IC50, µM | 120 tested, under 10 active; call rule not given here
Active calls of the source: *; . = no result given.

SMILES	core dimer inh	UBC9 SUMO inh	NS3 helicase inh	ZTA counter	EBNA-1 inhibitor	NS3 hel confirm	DNA FID counter	others
CCOC(=O)N1CCN(C(=O)CSC2=NS(=O)(=O)c3ccccc3N2)CC1	-4.1	.	.	-17.8	3.3	.	.
O=C(O)c1ccccc1/C=N/NC(=O)c1cc(-c2ccco2)nc2ccccc12	40.7	78.3*	42.0*	2.5	-4.6	68.4*	-21.0	FID counter DR=>79.4
Cc1cccc(-n2c(SCC(=O)N(C)C3CCS(=O)(=O)C3)nc3ccccc3c2=O)c1C (stereo not drawn)	-3.3	.	.	8.9	-11.2	.	.
COc1ccc2c(c1)cc(C(=O)N/N=C/c1c(O)c(C(=O)O)cc3ccccc13)n2C	15.5	43.0	79.5*	-1.6	12.4	104.2*	13.8
CC1(C)CC(=O)C2=C(C1)OC1=C(C(=O)CC(C)(C)C1)C2c1cc([N+](=O)[O-])cc([N+](=O)[O-])c1O	11.3	7.9	43.1*	-0.9	-8.9	77.9*	-17.9
COC(=O)c1ccc2c(=O)[nH]c(COC(=O)CCC(=O)c3ccc(Cl)cc3)nc2c1	15.2	.	.	9.9	14.1	.	.
N#Cc1c(NC(=O)CCN2C(=O)c3ccccc3C2=O)oc(-c2ccccc2)c1-c1ccccc1	24.0	4.0	-17.6	-2.9	13.4	.	.
COc1ccccc1CCNC(=O)CSc1ccc(-c2cccs2)nn1	4.6	25.7	44.5*	12.8	7.3	-10.4	-14.1
COc1ccc(C2C(C#N)=C(N)N(c3sc4c(c3C#N)CCCC4)C3=C2C(=O)CC(C)(C)C3)cc1 (stereo not drawn)	40.1	-10.1	14.9	-12.3	-3.5	.	.
COc1cccc(=O)c2c(C)n(CC(=O)c3ccccc3)c(C)c12	67.4*	3.6	58.3*	5.3	2.7	-13.5	-16.1
CC(C)Nc1nc(Oc2ccc(=O)n(-c3ccccc3)n2)nc(N(C)C)n1	0.3	1.4	36.4*	8.7	4.2	-3.4	-19.9
COc1cc(N)c(C(=O)c2nccc3cc(OC)c(OC)cc23)cc1OC	-5.5	6.1	5.0	-8.0	-2.5	.	.
O=C(COC(=O)c1ccc(Cl)cc1Cl)Nc1cccc(S(=O)(=O)NC2=NCCC2)c1	.	.	.	-5.3	.	.	.
O=C(O)c1cccc(-n2c(/C=C/c3ccccc3)nc3ccccc3c2=O)c1	-1.8	3.7	52.6*	-20.1	3.1	53.3*	-22.9	FID counter DR=>79.4
COC(=O)/C=C1/SC(=NC(=O)c2cccc([N+](=O)[O-])c2)NC1=O	8.1	9.5	-0.5	1.6	-1.0	.	.
CCOc1ccccc1N1C(=O)CC(N(O)c2ccccc2)C1=O (stereo not drawn)	5.6	4.6	6.7	2.5	12.3	.	.
O=C1CS/C(=N/N=C/c2ccccc2)N1c1ccc(O)cc1	-6.9	2.5	-7.0	6.3	4.2	.	.
COc1ncnc2c1ncn2CC1COC(C)(C)O1 (stereo not drawn)	-0.2	.	.	-3.5	-5.2	.	.
N=C1/C(=C\c2ccc(SCc3ccco3)o2)C(=O)N=C2SC=NN12	1.6	.	53.2*	3.1	-5.7	63.0*	-1.3
CCN(CC)C(=O)COC(=O)c1cc(-c2ccc(OC)cc2)nc2ccccc12	5.8	22.6	-10.1	-2.4	5.5	.	.
CC(C)S(=O)(=O)C1=NSC2=NC(=O)/C(=C\c3ccc(-c4cccc(C(=O)O)c4)o3)C(=N)N21	.	42.8	21.6	.	.	.	.
N#Cc1c(N2C(=O)Nc3ccccc3N2O)sc2c1CCCCCC2	12.0	2.0	42.3*	9.1	10.7	54.5*	-7.2
O=c1[nH]c(C2CCN(S(=O)(=O)/C=C/c3ccccc3)CC2)nc2c1nnn2Cc1ccccc1	26.4	4.5	-12.9	11.1	6.6	.	.
CCCCCOC(=O)c1[nH]c2c(c1C)C(=O)CC(c1ccco1)C2 (stereo not drawn)	16.6	4.5	41.3*	2.4	-5.3	17.4	0.5
CC(C)c1ccc(-c2nn(-c3ccccc3)cc2C(=O)NCC2CCCO2)cc1 (stereo not drawn)	5.7	.	.	-3.4	6.5	.	.
SMILES	core dimer inh	UBC9 SUMO inh	NS3 helicase inh	ZTA counter	EBNA-1 inhibitor	NS3 hel confirm	DNA FID counter	others
CC(C)CN(C(=O)CSc1ccc2c(c1)OCCO2)c1c(N)n(CC(C)C)c(=O)[nH]c1=O	.	.	.	6.6	.	.	.
O=C(Nc1nnc(-c2ccc3c(c2)CCCC3)o1)c1ccccc1Cl	9.5	3.8	49.1*	-8.1	3.6	-8.7	-27.0
Cc1ccc(C(=O)C2=C(O)C(=O)N(Cc3cccnc3)C2c2cccc(Oc3ccccc3)c2)o1 (stereo not drawn)	22.7	-4.3	44.9*	3.5	8.3	86.2*	-37.0	FID counter DR=>79.4
Cc1ccc(NC(=O)CSCC(=O)N2CCCc3ccccc32)cc1	3.0	.	.	6.5	0.0	.	.
NS(=O)(=O)c1ccc2nc(NC(=O)c3ccc4ncsc4c3)sc2c1	-1.6	15.7	43.6*	-10.6	7.3	42.3*	10.6	FID counter DR=>79.4
COc1ccc(N(CC(=O)N2CCC(C(N)=O)CC2)S(=O)(=O)c2ccccc2)cc1	1.9	1.5	0.5	-8.5	1.6	.	.
O=C(Cn1nc(-c2ccc3c(c2)OCCO3)ccc1=O)Nc1ccc(N2CCOCC2)cc1	-0.9	-7.1	-1.3	7.9	-0.2	.	.
COCCNC(=O)C(=O)NCC1OCCN1S(=O)(=O)c1ccc(F)cc1 (stereo not drawn)	-5.2	-6.9	0.8	-6.1	3.2	.	.
CN(C(=O)CSc1nnc(-c2ccco2)n1Cc1ccccc1)C1CCS(=O)(=O)C1 (stereo not drawn)	.	.	.	-18.2	.	.	.
O=c1ccc(N=Nc2ccccc2)ccc1O	-14.2	-0.7	50.9*	1.4	2.7	47.7*	-2.2	FID counter DR=>79.4
O=C(Nc1ccc(Oc2ccc(Cl)cc2)c(Cl)c1)c1cc(I)cc(I)c1O	21.1	59.1*	46.8*	-1.0	5.3	84.2*	32.8
COc1cc(/C=C2/C(=O)NN(c3ccc(F)cc3)C2=O)cc(Cl)c1O	-3.7	-16.0	36.4*	-12.8	-14.4	34.3	6.8
CCOC(=O)c1ccc(-n2cc(C(=O)c3cccnc3)nn2)cc1	.	-14.3	-13.0	.	.	.	.
NS(=O)(=O)c1ccc(N=Nc2ccc(=O)[nH]c2O)cc1	-16.3	21.1	31.6	21.6	-20.7	-17.3	13.1
CC1CCN(CC(CS(=O)(=O)c2ccc([N+](=O)[O-])cc2)N2CCC(C)CC2)CC1 (stereo not drawn)	-3.3	-9.9	-4.5	-6.4	9.9	.	.
CCOc1cc(NC(=S)NC)c(OCC)cc1NC(=O)c1cccs1	-3.1	15.8	7.3	-4.8	-10.1	.	.
Cc1cccc(NC(=S)NN2CCOCC2)c1C	-0.4	10.2	1.8	-0.5	-0.4	.	.
CCOC(=O)CC(=O)CSc1nc(N)c(C#N)c(-c2ccc(F)cc2)c1C#N	4.2	-14.5	56.8*	12.8	-7.7	-2.6	4.7
